Measurements reported in PubChem BioAssay AID488769 (The Scripps Research Institute Molecular Screening Center, 2010).

Molecular target: Nuclear receptor subfamily 5 group A member 2 (Homo sapiens) (UniProt O00482)
Assay: lowering haptoglobin, SAA1, SAA4 transcripts – cell-based, quantitative PCR, fluorescence (AID 488769)
Conditions: Huh7 cytokine-induced target gene mRNA, TaqMan qPCR, 18 h, at 10 µM, active compounds read high;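 active means compounds cutting cytokine-driven expression of at least one of three liver inflammation genes by over 25%; inactive means the rest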
Outline: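 Material: Huh7 cells with endogenous LRH-1 expression; also added: IL-1β and IL-6, 3 nM; compound dosing: single test concentration of 10 µM, DMSO as vehicle; timing: 18 h compound exposure, then 3 h cytokine stimulation; detection: TaqMan qPCR of haptoglobin, SAA1 and SAA4 mRNA; read-out basis: mean % inhibition of target mRNA; repeats: triplicate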

Measured: inhibition

Nuclear receptor subfamily 5 group A member 2 (Homo sapiens), sequence (O00482 whole entry, looked up): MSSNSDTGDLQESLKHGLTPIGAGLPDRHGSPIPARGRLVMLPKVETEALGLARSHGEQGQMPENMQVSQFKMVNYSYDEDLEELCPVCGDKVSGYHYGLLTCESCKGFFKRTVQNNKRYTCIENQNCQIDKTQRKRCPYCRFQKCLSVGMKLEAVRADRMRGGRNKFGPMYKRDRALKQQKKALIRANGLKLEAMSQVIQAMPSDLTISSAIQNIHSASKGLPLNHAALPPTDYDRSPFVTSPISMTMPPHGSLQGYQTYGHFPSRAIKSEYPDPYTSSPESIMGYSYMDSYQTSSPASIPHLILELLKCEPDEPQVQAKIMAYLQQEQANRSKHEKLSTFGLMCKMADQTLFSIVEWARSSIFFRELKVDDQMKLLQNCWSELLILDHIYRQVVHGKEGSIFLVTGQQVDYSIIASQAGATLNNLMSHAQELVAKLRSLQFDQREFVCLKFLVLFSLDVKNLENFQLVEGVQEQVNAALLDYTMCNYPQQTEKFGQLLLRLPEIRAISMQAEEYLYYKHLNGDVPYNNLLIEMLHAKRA

O=c1cc(N2CCN(c3cccc(Cl)c3)CC2)[nH]c(=O)n1C1CCCCC1
active: Haptoglobin 88% | SAA1 91% | SAA4 55%

O=c1cc(N2CCN(c3cccc(C(F)(F)F)c3)CC2)[nH]c(=O)n1C1CCCCC1
active: Haptoglobin 86% | SAA1 93% | SAA4 55%
